Assay results from ChEMBL document CHEMBL4308835, “Fluorine-Substituted Pyrrolo[2,3- d]Pyrimidine Analogues with Tumor Targeting via Cellular Uptake by Folate Receptor α and the Proton-Coupled Folate Transporter and Inhibition of de Novo Purine Nucleotide Biosynthesis” (J Med Chem, 2018).
Active and inactive are the calls of the source. The calls are words filed in the database; no cut-off is given here.

Legend:
[1] = biological target: T1, Reduced folate transporter (Homo sapiens) (UniProt P41440); test: Inhibition of human RFC2 expressed in human HeLa R1-11 cells assessed as reduction in [3H]MTX uptake at pH 7.2 at 1 uM measured over 2 mins relative to control; type: cell-based
T1 sequence (whole entry): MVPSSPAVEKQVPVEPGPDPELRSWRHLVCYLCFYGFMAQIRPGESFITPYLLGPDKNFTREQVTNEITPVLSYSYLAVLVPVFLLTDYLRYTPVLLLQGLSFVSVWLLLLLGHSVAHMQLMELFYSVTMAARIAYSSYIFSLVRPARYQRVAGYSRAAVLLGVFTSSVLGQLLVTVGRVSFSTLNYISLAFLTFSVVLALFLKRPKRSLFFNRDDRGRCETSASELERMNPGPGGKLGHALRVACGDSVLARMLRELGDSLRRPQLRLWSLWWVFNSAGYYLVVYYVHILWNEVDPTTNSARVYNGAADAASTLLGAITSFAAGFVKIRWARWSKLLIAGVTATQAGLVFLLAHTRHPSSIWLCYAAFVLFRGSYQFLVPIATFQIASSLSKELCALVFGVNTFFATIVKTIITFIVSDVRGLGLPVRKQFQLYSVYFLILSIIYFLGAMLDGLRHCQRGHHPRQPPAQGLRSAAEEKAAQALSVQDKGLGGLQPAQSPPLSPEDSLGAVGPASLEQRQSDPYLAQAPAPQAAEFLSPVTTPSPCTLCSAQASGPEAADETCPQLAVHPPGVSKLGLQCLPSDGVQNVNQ

[2] = test system: A2780; test: Antiproliferative activity against human A2780 cells after 96 hrs by Cell-Titer Blue assay; type: functional, cell-based; details: A2780, 96 h
[3] = test system: IGROV-1; test: Anticlonogenic activity against human IGROV1 cells incubated for 24 hrs followed by compound wash out and measured after 10 days by methylene blue staining-based assay; type: functional, cell-based
How it was run: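 IGROV1 cells plated in folate-free RPMI 1640 (pH 7.2), 10% dialyzed FBS, 25 nM LCV. After 24 h adherence, exposed to drug (0–20 μM) for 24 h at pH 6.8 (25 mM PIPES/25 mM HEPES). Washed, then grown drug-free at pH 7.2 (100 mM HEPES) with 25 nM LCV for up to 10 days at 37 °C. Colonies stained with methylene blue and counted electronically. Values normalized to vehicle controls. Triplicate experiments.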

[4] = test system: IGROV-1; test: Antiproliferative activity against FRalpha […] human IGROV1 KD4 cells after 96 hrs by Cell-Titer Blue assay; type: functional, cell-based; details: IGROV-1, 96 h
[5] = test system: IGROV-1; test: Antiproliferative activity against wild type human IGROV1 cells after 96 hrs by Cell-Titer Blue assay; type: functional, cell-based; details: IGROV-1, 96 h
[6] = test system: IGROV-1; test: Antiproliferative activity against FRalpha […] human IGROV1 KD10 cells after 96 hrs by Cell-Titer Blue assay; type: functional, cell-based; details: IGROV-1, 96 h
[7] = biological target: T1, Reduced folate transporter (Homo sapiens); test: Inhibition of human RFC2 expressed in human HeLa R1-11 cells assessed as reduction in [3H]MTX uptake at pH 7.2 at 10 uM measured over 2 mins relative to control; type: cell-based
[8] = test system: IGROV-1; test: Antiproliferative activity against human IGROV1 cells harboring non targeted control shRNA sequence after 96 hrs by Cell-Titer Blue assay; type: functional, cell-based; details: IGROV-1, 96 h
[9] = test system: IGROV-1; test: Antiproliferative activity against human IGROV1 cells at 1 to 1000 nM in presence of 60 uM adenosine after 96 hrs by Cell-Titer Blue assay; type: functional, cell-based
How it was run: (§1)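 IGROV1 cells, 2000/well, in folate-free RPMI 1640 with 10% dialyzed FBS, L-glutamine, 25 nM LCV. A range of drug concentrations was given with thymidine (10 μM), adenosine (60 μM) or AICA (320 μM) added. After 96 h, proliferation was measured by Cell-Titer Blue fluorescence. At least triplicate experiments.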

[10] = biological target: T2, Trifunctional purine biosynthetic protein adenosine-3 (Homo sapiens, UniProt P22102); test: Inhibition of GARFTase in human IGROV1 cells assessed as decrease in incorporation of [14C(U)glycine into [14C]formyl GAR formation after 24 hrs; type: cell-based
T2 sequence (P22102 whole entry): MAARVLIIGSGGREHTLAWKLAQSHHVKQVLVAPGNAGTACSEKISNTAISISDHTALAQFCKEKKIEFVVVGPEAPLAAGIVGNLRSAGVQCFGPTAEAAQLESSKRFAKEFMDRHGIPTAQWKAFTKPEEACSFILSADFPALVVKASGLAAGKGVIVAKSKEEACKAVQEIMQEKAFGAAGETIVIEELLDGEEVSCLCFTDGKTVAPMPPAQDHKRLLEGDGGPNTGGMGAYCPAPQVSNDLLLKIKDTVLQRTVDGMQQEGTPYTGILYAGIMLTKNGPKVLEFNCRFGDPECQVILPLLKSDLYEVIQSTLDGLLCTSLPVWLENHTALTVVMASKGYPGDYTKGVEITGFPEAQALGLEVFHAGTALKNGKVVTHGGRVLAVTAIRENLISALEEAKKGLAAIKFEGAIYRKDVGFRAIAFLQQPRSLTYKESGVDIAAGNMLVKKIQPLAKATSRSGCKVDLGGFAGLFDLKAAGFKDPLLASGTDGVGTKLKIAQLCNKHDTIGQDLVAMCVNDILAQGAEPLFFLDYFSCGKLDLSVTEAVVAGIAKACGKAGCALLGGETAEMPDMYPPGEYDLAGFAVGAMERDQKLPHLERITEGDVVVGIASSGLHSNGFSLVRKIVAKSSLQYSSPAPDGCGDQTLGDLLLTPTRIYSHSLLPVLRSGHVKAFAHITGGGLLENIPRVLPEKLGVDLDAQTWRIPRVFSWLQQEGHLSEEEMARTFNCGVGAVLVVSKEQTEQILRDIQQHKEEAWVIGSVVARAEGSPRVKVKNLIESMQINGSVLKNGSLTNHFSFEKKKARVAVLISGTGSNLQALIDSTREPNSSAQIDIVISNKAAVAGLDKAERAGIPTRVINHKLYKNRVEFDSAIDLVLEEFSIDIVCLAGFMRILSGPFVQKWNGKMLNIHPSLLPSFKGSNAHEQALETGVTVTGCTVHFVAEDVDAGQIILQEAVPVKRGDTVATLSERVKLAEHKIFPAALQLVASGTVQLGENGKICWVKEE

[11] = test system: IGROV-1; test: Antiproliferative activity against human IGROV1 cells at 1 to 1000 nM in presence of 320 uM AICA after 96 hrs by Cell-Titer Blue assay; type: functional, cell-based; how it was run: as §1
[12] = test system: IGROV-1; test: Antiproliferative activity against human IGROV1 cells at 1 to 1000 nM in presence of 10 uM thymidine after 96 hrs by Cell-Titer Blue assay; type: functional, cell-based; how it was run: as §1
[13] = biological target: T3, Proton-coupled folate transporter (Homo sapiens) (UniProt Q96NT5); test: Inhibition of human PCFT expressed in Chinese hamster R2/PCFT4 cells assessed as reduction in [3H]MTX uptake at pH 5.5 at 10 uM measured over 2 mins relative to control; type: cell-based
T3 sequence (whole entry): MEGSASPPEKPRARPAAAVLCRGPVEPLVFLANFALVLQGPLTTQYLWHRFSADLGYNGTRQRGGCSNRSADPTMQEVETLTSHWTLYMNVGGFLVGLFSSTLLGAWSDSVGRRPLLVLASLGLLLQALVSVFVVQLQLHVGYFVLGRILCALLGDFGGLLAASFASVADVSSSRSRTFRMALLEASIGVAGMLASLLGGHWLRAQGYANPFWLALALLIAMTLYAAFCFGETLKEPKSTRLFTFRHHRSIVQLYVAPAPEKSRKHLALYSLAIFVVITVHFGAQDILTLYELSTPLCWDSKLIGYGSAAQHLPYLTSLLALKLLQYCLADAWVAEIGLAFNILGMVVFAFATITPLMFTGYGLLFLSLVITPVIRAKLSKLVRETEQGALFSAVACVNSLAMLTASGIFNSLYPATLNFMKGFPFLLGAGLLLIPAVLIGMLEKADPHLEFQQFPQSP

[14] = biological target: T3, Proton-coupled folate transporter (Homo sapiens); test: Inhibition of human PCFT expressed in Chinese hamster R2/PCFT4 cells assessed as reduction in [3H]MTX uptake at pH 5.5 at 1 uM measured over 2 mins relative to control; type: cell-based
[15] = biological target: Folate receptor alpha (Homo sapiens) (UniProt P15328); test: Displacement of [3H]folic acid from human FRalpha expressed in Chinese hamster RT16 cells at 10 to 1000 nM after 15 mins; type: cell-based
Folate receptor alpha (Homo sapiens), sequence (P15328 25-234 limits assumed): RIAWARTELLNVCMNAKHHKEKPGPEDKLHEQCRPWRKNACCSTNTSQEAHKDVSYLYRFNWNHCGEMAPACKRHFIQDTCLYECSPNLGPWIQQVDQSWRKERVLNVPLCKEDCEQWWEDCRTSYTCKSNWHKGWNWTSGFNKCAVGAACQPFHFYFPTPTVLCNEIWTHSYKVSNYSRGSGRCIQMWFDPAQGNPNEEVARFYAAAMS
How it was run: (§2)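 RT16 (FRα) or D4 (FRβ) CHO cells at ~80% confluence were washed with PBS at 4 °C, then with pH 3.5 acetate buffer to strip bound folate, then HEPES-buffered saline pH 7.4. Cells were incubated with 50 nM [³H]folic acid plus competitor (10–1000 nM) for 15 min at 4 °C, washed, and solubilized in NaOH. Bound radioactivity was normalized to protein.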

[16] = Antiproliferative activity in Chinese hamster R2 cells deficient in RFC, PCFT, and FRalpha assessed as reduction in cell growth after 96 hrs by Cell-Titer Blue assay; type: cell-based; details: Cricetulus griseus, R2, 96 h
[17] = biological target: T3, Proton-coupled folate transporter (Homo sapiens); test: Inhibition of human PCFT expressed in Chinese hamster R2/PCFT4 cells assessed as reduction in [3H]MTX uptake at pH 5.5 at 1 to 10 uM measured over 2 mins; type: cell-based
[18] = biological target: T4, Proton-coupled folate transporter (Homo sapiens, UniProt Q96NT5); test: Inhibition of human PCFT expressed in Chinese hamster R2/PCFT4 cells assessed as reduction in [3H]MTX uptake at pH 5.5 measured over 2 mins by Dixon plot analysis; type: cell-based
T4 sequence (Q96NT5 whole entry): T3 sequence (whole entry)
How it was run: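 Competitor concentrations ranged from 0.05 to 0.5 μM. Ki was obtained by Dixon plot. Mean ± SE of four independent experiments.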

[19] = biological target: Folate receptor beta (Homo sapiens) (UniProt P14207); test: Displacement of [3H]folic acid from human FRbeta expressed in Chinese hamster D4 cells at 10 to 1000 nM after 15 mins; type: cell-based; how it was run: as §2
Folate receptor beta (Homo sapiens), sequence (P14207 17-230 limits assumed): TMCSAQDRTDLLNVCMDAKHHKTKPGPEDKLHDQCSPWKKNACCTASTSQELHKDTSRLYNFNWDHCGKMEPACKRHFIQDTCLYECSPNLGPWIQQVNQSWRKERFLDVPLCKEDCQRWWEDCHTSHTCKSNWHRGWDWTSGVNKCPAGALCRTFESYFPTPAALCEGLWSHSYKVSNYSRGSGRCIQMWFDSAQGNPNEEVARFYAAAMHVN

SMILES | inhibition [1] | IC50 [2] [nM] | IC50 [3] [µM] | IC50 [4] [nM] | IC50 [5] [nM] | IC50 [6] [nM] | inhibition [7] | IC50 [8] [nM] | Activity [9] | IC50 [10] [nM] | Activity [11] | Activity [12] | inhibition [13] | inhibition [14] | inhibition [15] | IC50 [16] [nM] | inhibition [17] | Ki [18] [nM] | inhibition [19]
Nc1nc2[nH]cc(CCc3ccc(C(=O)N[C@@H](CCC(=O)O)C(=O)O)cc3)c2c(=O)[nH]1 [PEMETREXED] | inactive | 39.4 | > 20 | 46.6 | 104 | 22.2 | inactive | 71 |  |  |  |  |  |  |  |  |  |  | 
Nc1nc2[nH]c(CCCCc3cnc(C(=O)N[C@@H](CCC(=O)O)C(=O)O)c(F)c3)cc2c(=O)[nH]1 | inactive |  |  | > 1000 |  | > 1000 | inactive |  | inactive | 2 | inactive | Active | 90 to 95% | 60 to 85% | Active | > 1000 |  |  | 
Nc1nc2[nH]c(CCCCc3ccc(C(=O)N[C@@H](CCC(=O)O)C(=O)O)c(F)c3)cc2c(=O)[nH]1 | inactive |  |  |  |  |  | inactive |  | inactive |  | inactive | Active | 90 to 95% | 60 to 85% | Active |  |  |  | 
Nc1nc2[nH]c(CCCCc3ccc(C(=O)N[C@@H](CCC(=O)O)C(=O)O)cc3)cc2c(=O)[nH]1 | inactive | 14.2 |  |  |  | > 1000 | inactive |  |  |  |  |  |  |  |  |  |  |  | 
Nc1nc2[nH]c(CCCc3ccc(C(=O)N[C@@H](CCC(=O)O)C(=O)O)cc3)cc2c(=O)[nH]1 | inactive | 2.72 |  |  |  |  | inactive |  | inactive |  | inactive | Active | Active | Active |  | > 1000 | Active | 630 | 
Nc1nc(N)c2nc(CNc3ccc(C(=O)N[C@@H](CCCNC(=O)c4ccccc4C(=O)O)C(=O)O)cc3)cnc2n1 | inactive |  |  |  |  |  | inactive |  |  |  |  |  | Active | Active |  |  | Active |  | 
Nc1nc2[nH]c(CCCCc3csc(C(=O)N[C@@H](CCC(=O)O)C(=O)O)c3)cc2c(=O)[nH]1 | inactive | 28.8 |  | > 1000 | 54.3 | > 1000 | inactive | 40.7 |  |  |  |  | Active | Active | Active | > 1000 | Active | 360 | Active
Nc1nc2[nH]c(CCCCc3ccc(C(=O)N[C@@H](CCC(=O)O)C(=O)O)nc3)cc2c(=O)[nH]1 | inactive | 5.42 |  | 64.1 | 1.87 | 30.5 | inactive | 1.55 |  |  |  |  | Active | Active | Active |  | Active | 240 | 
